Measurements collected from several papers.
Lines come from different studies, so protocols differ.
Cell line: HeLa
Observed: cell growth or viability

Structure (SMILES)	test	conditions	CC50
Cc1nc2ccc(Cl)cn2c1C(=O)N1CCN(Cc2cn(-c3ccccc3Cl)nn2)CC1	resazurin		> 100 µM
CCOP(=O)(OCC)[C@@H]1C[C@@H](n2cc(Cn3cnc4c(N)ncnc43)nn2)ON1C (racemic)		72 h	> 250 µM
Cc1nc2ccc(Cl)cn2c1C(=O)N1CCN(Cc2cn(-c3ccc(Br)cc3)nn2)CC1	resazurin		> 100 µM
O=[N+]([O-])c1ccc(-c2nc3cccc(O)c3[nH]2)o1	resazurin	72 h	20 µM
CCOP(=O)(OCC)[C@@H]1C[C@@H](n2cc(-c3nccn3C)nn2)ON1C		72 h	> 250 µM
Cc1ccn2c(C(=O)N3CCN(Cc4cn(-c5ccc(Br)cc5)nn4)CC3)c(C)nc2c1	resazurin		> 100 µM
COC(=O)[C@@H]1Cc2c([nH]c3ccccc23)[C@@H](c2ccc3c(c2)OCO3)N1	MTT	48 h	10 µg/mL
CCOP(=O)(OCC)[C@@H]1C[C@H](n2cc(Cn3cc(C)c(=O)[nH]c3=O)nn2)ON1C (racemic)		72 h	> 250 µM
COC(=O)c1ccnc(C(=O)OC)c1			> 1000 µM
Cc1nc2ccc(Cl)cn2c1C(=O)N1CCN(Cc2cn(-c3ccccc3F)nn2)CC1	resazurin		> 100 µM
CCOP(=O)(OCC)[C@@H]1C[C@@H](n2cc(C(=O)OC)nn2)ON1C (relative stereo)		72 h	> 250 µM
COCCN1CCN(c2nc(SCCc3ccccc3)c(C#N)c3c2COC(C)(C)C3)CC1			< 50 µM
O=C(O)c1ccc(O)c2ncccc12			> 1000 µM
CSSc1ccccc1C(=O)O	MTT	48 h	409 µM
Cc1nc2ccc(Cl)cn2c1C(=O)N1CCN(Cc2cn(-c3ccc(F)c(Cl)c3)nn2)CC1	resazurin		> 100 µM
CN1CC[C@H](c2c(O)cc(O)c3c(=O)cc(-c4ccccc4Cl)oc23)[C@H](O)C1	MTT	72 h	0.12 µM
